# Laboratory results published in ChEMBL document CHEMBL1159121, “Synthesis, in vitro structure-activity relationship, and in vivo studies of 2-arylthiazolidine-4-carboxylic acid amides as anticancer agents” (Bioorg Med Chem, 2010).
# What was measured:
# [1] = Cytotoxicity against human fibroblasts after 48 hrs by SRB assay; format: cell-based; conditions: Fibroblast
# In short: (§1)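 Melanoma lines and control fibroblasts grown at 37 °C, 5% CO2, then exposed to a wide concentration range for 48 h in round-bottom 96-well plates. Fixed with 10% TCA, stained with SRB, protein read at 560 nm. IC50 (50% growth inhibition versus untreated) obtained by nonlinear regression.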
# [2] = tested on: LNCaP; assay: Antiproliferative activity against human LNCAP cells after 96 hrs by SRB assay; format: functional, cell-based
# In short: (§2)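 Prostate lines in RPMI1640/10% FBS; RH7777 in DMEM/10% FBS. Cells TCA-fixed, stained with 0.4% SRB, absorbance read at 540 nm. IC50 from nonlinear regression of % survival against concentration.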
# [3] = tested on: RH7777; assay: Selectivity ratio of IC50 for rat RH7777 cells to IC50 for human prostate cancer cells
# In short: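 Ratio of RH7777 IC50 to the mean IC50 over four prostate lines (DU 145, PC-3, LNCaP, PPC-1). Prostate lines grown in RPMI1640/10% FBS and RH7777 in DMEM/10% FBS. Read by SRB (0.4%) at 540 nm; IC50 by nonlinear regression.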
# [4] = Antiproliferative activity against human WM164 cells after 48 hrs by SRB assay; format: functional, cell-based; conditions: WM164, 48 h; in short: as §1
# [5] = tested on: A-375; assay: Antiproliferative activity against human A375 cells after 48 hrs by SRB assay; format: functional, cell-based; conditions: A-375, 48 h; in short: as §1
# [6] = Selectivity ratio of IC50 for human fibroblasts to IC50 for human melanoma cells; format: ADME; conditions: human fibroblasts and human melanoma cells, read-out: Ratio IC50
# [7] = tested on: PPC-1; assay: Antiproliferative activity against human PPC1 cells after 96 hrs by SRB assay; format: functional, cell-based; conditions: PPC-1, 96 h; in short: as §2
# [8] = tested on: RH7777; assay: Cytotoxicity against rat RH7777 cells after 96 hrs by SRB assay; format: cell-based; conditions: RH7777, 96 h; in short: as §2
# [9] = tested on: DU-145; assay: Antiproliferative activity against human DU145 cells after 96 hrs by SRB assay; format: functional, cell-based; conditions: DU-145, 96 h; in short: as §2
# [10] = Antiproliferative activity against mouse B16-F1 cells after 48 hrs by SRB assay; format: functional, cell-based; conditions: B16-F1, 48 h; in short: as §1
# [11] = tested on: PC-3; assay: Antiproliferative activity against human PC3 cells after 96 hrs by SRB assay; format: functional, cell-based; conditions: PC-3, 96 h
SMILES,IC50 [1] [nM],IC50 [2] [nM],Ratio IC50 [3],IC50 [4] [nM],IC50 [5] [nM],selectivity ratio [6],IC50 [7] [nM],IC50 [8] [nM],IC50 [9] [nM],IC50 [10] [nM],IC50 [11] [nM]
CCCCCCCCCCCCCCCCNC[C@@H]1CSC(c2ccc(NC(C)=O)cc2)N1 (mixture of isomers),84500,4700,1.9,3200,14400,8.6,2400,7900,4700,11900,4500
CCCCCCCCC/C=C\CCCCCCCNC(=O)[C@@H]1CSC(c2cc(OC)c(OC)c(OC)c2)N1 (mixture of isomers),4800,700,8.6,1300,2400,1.7,500,8400,1200,4700,1500
CCCCCCCCC/C=C\CCCCCCCNC(=O)[C@@H]1CSC(c2ccc(OC)c(OC)c2)N1 (mixture of isomers),18300,1300,6.2,1200,1600,9,600,10000,2000,3300,2600
CCCCCCCCCCCCCCCCNC(=O)[C@@H]1CSC(c2ccccc2OC)N1 (mixture of isomers),7200,3600,3.6,2400,3000,2.2,1700,17200,6500,4300,7400
CCCCCCCCCCCCCCCCNC(=O)[C@@H]1CSC(c2ccc(NC(=O)CCl)cc2)N1 (mixture of isomers),25400,2000,9.4,5700,20400,0.6,400,9400,700,93300,900
CCCCCCCCC#CCCCCCCCCCNC(=O)[C@@H]1CSC(c2ccc(NC(C)=O)cc2)N1 (mixture of isomers),7000,2000,4,1300,2700,3.8,700,6600,1800,1600,2100
CCCCCCCCC/C=C\CCCCCCCNC(=O)[C@@H]1CSC(c2ccccc2)N1 (mixture of isomers),11600,1600,4.9,2400,4900,2.6,1000,8300,1800,6000,2400
CCCCCCCCC/C=C/CCCCCCCNC(=O)[C@@H]1CSC(c2ccc(OC)c(OC)c2)N1 (mixture of isomers),16300,800,8.2,1100,1400,8.6,300,9400,1500,3200,2000
CCCCCC/C=C\CCCCCCCCNC(=O)[C@@H]1CSC(c2ccc(NC(C)=O)cc2)N1 (mixture of isomers),14000,1800,3.9,2000,1900,7,1100,7600,2400,2100,2500
CCCCCCCCCCCCCCCCCCNC(=O)[C@@H]1CSC(c2cc(OC)c(OC)c(OC)c2)N1 (mixture of isomers),4700,1600,4.8,3000,4600,1,1000,14000,4100,5900,4900
